The nature of data set [1]: Lipophilicity, log P by HPLC method. The settings on record: octanol/water.
In the next data set the target is Translocator protein (Rattus norvegicus, UniProt P16257). Briefly: Displacement of [3H]PK11195 from TSPO in Sprague-Dawley rat brain homogenates by liquid scintillation counting. It counts as tissue-based. In general terms: Displacement assays read how much labelled ligand stays bound in the presence of the test substance.
The nature of data set [2]: Chemical stability in 0.01 mM phosphate buffered saline assessed as purity of parent compound after 24 hrs by HPLC analysis. It counts as physicochemical. The settings on record: read-out: Activity. In outline: (§1)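 Test compound incubated in phosphate buffered saline at 37 °C. Parent compound decomposition followed over time by HPLC.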
Data set [3] is described as follows: Chemical stability in 0.01 mM phosphate buffered saline assessed as purity of parent compound after 2 hrs by HPLC analysis. It counts as physicochemical. Conditions: read-out: Activity. In outline:
as §1

The nature of data set [4]: Chemical stability in 0.01 mM phosphate buffered saline assessed as purity of parent compound after 4 hrs by HPLC analysis. Format: physicochemical. The settings on record: read-out: Activity. In outline:
as §1

A short description of data set [5]: Chemical stability in 0.01 mM phosphate buffered saline assessed as purity of parent compound after 6 hrs by HPLC analysis. Format: physicochemical. Conditions: read-out: Activity. In outline: as §1
Data set [6] is described as follows: Chemical stability in 0.01 mM phosphate buffered saline assessed as purity of parent compound after 1 hr by HPLC analysis. Format: physicochemical. The settings on record: read-out: Activity. In outline: as §1

Chain of Translocator protein (P16257 whole entry, looked up): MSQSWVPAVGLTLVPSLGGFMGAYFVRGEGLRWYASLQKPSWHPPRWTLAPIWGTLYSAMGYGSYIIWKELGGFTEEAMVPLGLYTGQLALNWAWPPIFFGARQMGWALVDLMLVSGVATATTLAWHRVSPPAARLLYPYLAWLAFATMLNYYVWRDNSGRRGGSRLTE

With `CN(Cc1cccc(I)c1)C(=O)c1cc(-c2ccc(F)cc2)c2ccccc2n1`, in data set [1], the logP is 5.16. In addition, at Translocator protein, the Ki is above 1000 nM.
`Cc1c(C(=O)N(C)Cc2ccc(I)cc2)nc2ccccc2c1-c1ccccc1` came in with a logP in data set [1] of 5.12. The same molecule returned a Ki at Translocator protein above 1000 nM.
In data set [1], `CN(CCc1ccccc1)C(=O)c1nc2ccccc2c(-c2ccccc2)c1CI` yielded a logP of 5.41. Affinity at Translocator protein was put at a Ki of 411 nM.
Molecule `CCC(C)N(C)C(=O)c1cc2ccccc2c(-c2ccccc2Cl)n1` (configuration not stated) [PK-11195] displayed a logP in data set [1] of 3.85.
For the molecule `CCN(CC)C(=O)c1nc2ccccc2c(-c2ccccc2)c1CI`, the remaining at 24 h in data set [2] amounted to 79%. The remaining at 2 h in data set [3] is 96%. Further, the remaining at 4 h in data set [4] turned out to be 94%. The remaining at 6 h in data set [5] stood at 94%. For the same molecule, the remaining at 1 h in data set [6] worked out at 96%.

The term logP denotes a log measure of how a compound divides between an organic and an aqueous phase. A low value points to lower lipophilicity. The Ki is the equilibrium dissociation constant of an inhibitor or competing ligand from its target.

For the origin of these results see ChEMBL document CHEMBL1159094, “New iodinated quinoline-2-carboxamides for SPECT imaging of the translocator protein” (Bioorg Med Chem Lett, 2010).
